# Source: PubChem BioAssay
# An excerpt weighted towards active compounds, which were near 3.1% of everything screened.
# CHO parental Ca: counter-screen: ATP calcium response change in parental CHO cells; hit rate 0.63% among 330,000; inhibition, % at 5.6 µM; parental CHO-K1, ATP-induced calcium, Fluo-8 fluorescence;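 active means inhibition above that plate's mean sample inhibition plus 3 SD, cut at about 26% in these data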;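 further: 0% = ATP-challenged DMSO wells and 100% = DMSO wells without ATP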
#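 test system = CHO parental line | reagent = ATP stimulus | measured by = intracellular calcium via Fluo-8 no-wash fluorescent dye | control set = ATP and no-ATP DMSO wells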
# GalR3 antag: antagonists of human GalR3 | O60755 | HEK293 GalR3-CNG cAMP membrane potential fluorescence; galR3 body fused to GalR1 C-terminus | inhibition, % at 3 µM | hit rate 0.44% among 360,000 | AID 651719;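 active means inhibition above the screen-wide average plus 3 SD, cut at about 13% in these data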;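 further: forskolin and galanin both at EC90 stimulate the cells; cAMP rise reported by CNG channel membrane potential dye signal; 0% = forskolin plus galanin with DMSO and 100% = forskolin alone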
# Target sequence (O60755 1-299 limits assumed): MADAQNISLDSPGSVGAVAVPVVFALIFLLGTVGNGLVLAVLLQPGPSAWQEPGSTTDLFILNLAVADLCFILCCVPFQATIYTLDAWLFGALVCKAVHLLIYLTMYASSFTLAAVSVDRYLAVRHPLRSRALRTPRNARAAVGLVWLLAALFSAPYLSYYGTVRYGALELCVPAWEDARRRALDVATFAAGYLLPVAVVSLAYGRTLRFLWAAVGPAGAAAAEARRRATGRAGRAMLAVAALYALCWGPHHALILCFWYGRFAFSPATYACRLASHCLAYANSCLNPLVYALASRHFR
# OX1R antag-1: blocks the human orexin 1 receptor. O43613. CHO/OX1R cells, Fluo-8 calcium fluorescence, orexin A. inhibition, % at 5 µM. hit rate 0.43% among 330,000. AID 434989;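 active means inhibition above its plate's threshold, mean inhibition of all tested compounds on the plate plus 3 SD, cut at about 37% in these data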;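 further: 0% = orexin A challenge wells and 100% = SB-334867-A antagonist wells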
# GPR7 antagonist: human neuropeptides B/W receptor 1 antagonism. P48145. GPR7-expressing cells, fluorescence antagonist assay. inhibition, % at 4.4 µM. hit rate 1.1% among 290,000. AID 1861; in the data active means inhibition above about 16%, passing the limit was not always enough;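 further: cells stimulated with the agonist NPW; 0% = agonist with vehicle and 100% = vehicle without agonist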
# Target sequence (P48145 whole entry, looked up): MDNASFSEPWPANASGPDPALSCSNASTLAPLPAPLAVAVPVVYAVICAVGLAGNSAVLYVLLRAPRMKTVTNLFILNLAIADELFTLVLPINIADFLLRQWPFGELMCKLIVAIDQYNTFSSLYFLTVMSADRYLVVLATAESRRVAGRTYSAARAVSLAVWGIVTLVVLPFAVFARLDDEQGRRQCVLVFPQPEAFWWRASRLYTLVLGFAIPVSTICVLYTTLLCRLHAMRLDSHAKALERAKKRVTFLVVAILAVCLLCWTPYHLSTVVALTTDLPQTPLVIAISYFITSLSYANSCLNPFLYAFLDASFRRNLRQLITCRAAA
# OX1R antag-2: antagonists of human orexin 1 receptor (OX1R). O43613. OX1R-expressing cells, FRET antagonist read-out. inhibition, % at 6.6 µM. hit rate 1.8% among 330,000. AID 485270; in the data active means inhibition mostly above about 38%, no sharp cut-off; inactive means mostly below about 40%;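 further: 0% = agonist challenge alone and 100% = reference antagonist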
# Active calls of the source: *; nt = no result given.
SMILES,CHO parental Ca,GalR3 antag,OX1R antag-1,GPR7 antagonist,OX1R antag-2
COC(=O)c1ccc(CSc2ccccc2NC(=S)Nc2cccc(C(F)(F)F)c2)o1,nt,-6,nt,nt,nt
O=C(NN=Cc1ccc(O)cc1)C(=O)NN=Cc1ccc(O)cc1,nt,1,nt,nt,nt
Cc1ccc(S(=O)(=O)N2[C@@H](c3ccccc3)C(C(=O)O)=CC[C@H]2c2cccc(C)c2)cc1,-18,-4,-6,nt,37
N#C/C(=C\c1ccccc1Br)C(=O)NC1CC1,-2,-5,-14,-5,7
CC(=O)Nc1ccc(-c2csc(NC(=O)c3ccc(C)o3)n2)cc1,-10,-4,-8,-18,24
Cc1cccc(NC(=S)/N=C(\N)Nc2nc(C)c3ccccc3n2)c1,-8,-12,12,6,76*
CS(=O)(=O)Nc1ccc(-c2ccc3nccn3c2)cc1,nt,5,nt,nt,nt
COc1ccc(-c2csc(NC(=O)C3CCN(c4ncnc5sc(C)c(C)c45)CC3)n2)cc1OC,75*,-2,45*,nt,76*
O=C1C(Nc2ccc(O)cc2)=C/C(=N/S(=O)(=O)c2cccs2)c2ccccc21,nt,-9,nt,-23,nt
CCS(=O)c1ccccc1C(=O)OCC(=O)Nc1ccc2ccccc2c1 (stereo not drawn),39*,-6,-11,nt,9
CCC(=O)N(C1=C(NC(C)C)C(=O)c2ccccc2C1=O)C(C)C,-5,0,2,-11,44
Cc1cc(C)n2cc(CSc3nc4cc(Cl)ccc4o3)nc2n1,-20,-1,-29,-4,37
CS(=O)(=O)c1ccc2nc(NC(=O)Nc3cccc(Cl)c3)sc2c1,33*,-3,36,8,39*
COC(=O)[C@]12C[C@H](CC(=O)N3CCCCC3)C(=O)N(Cc3ccc4c(c3)OCO4)C1=C[C@H](COCc1ccccc1)O[C@@H]2C,nt,-6,nt,nt,nt
Cc1ccc(CNC(=O)c2cc3c(=O)n4ccccc4nc3n(CC3CCCO3)c2=N)cc1 (stereo not drawn),-18,nt,-49,1,66*
Nc1nc2c(ncn2[C@@H]2O[C@H](C(=O)NC3CCCCC3)[C@@H](O)[C@H]2O)c(=O)[nH]1,nt,-2,nt,nt,nt
O=S(=O)(c1cccs1)N1CCc2ccccc21,-24,-6,-24,4,8
CCc1noc(C)c1C(=O)Nc1nc(-c2ccc(OC)c(OC)c2)cs1,-18,-5,-7,nt,61*
CC12CCC(c3c(C(=O)O)nn(-c4ccccc4)c31)C2(C)C (stereo not drawn),-4,-10,17,-5,41*
CCSc1nc2ccccc2n1CCC(=O)O,-1,-1,-1,-1,16
O=c1ccc2c(-c3ccccc3)c3ccc(O)cc3oc-2c1,101*,-3,107*,23,19
CN(C)C(=O)CSc1cnc2ccccc2n1,6,-1,-5,-17,13
Cc1ccccc1-c1cc2c(nn1)-c1ccccc1C2=O,-38,2,-14,-4,72*
CCn1c2ccccc2c2cc(N=C3SC(CC(=O)Nc4ccccc4OC)C(=O)N3C)ccc21 (stereo not drawn),-14,-4,23,-12,57
COc1cc2c(cc1OC)C(c1cccs1)N(C(=O)C(C)C)CC2 (stereo not drawn),-2,-4,-15,18*,20
SMILES,CHO parental Ca,GalR3 antag,OX1R antag-1,GPR7 antagonist,OX1R antag-2
CC(Sc1nc(N)cc(=O)[nH]1)C(=O)Nc1sc2c(c1C#N)CCCC2 (stereo not drawn),34*,-1,31,-2,11
CCCCCc1cc(O)c2c(C)cc(=O)oc2c1,23,-6,2,2,43*
CCN(CC)S(=O)(=O)c1ccc2oc(SCc3ccc(F)cc3)nc2c1,40*,-4,20,4,29
O=C(Cn1nc(C(=O)O)c2ccccc2c1=O)Nc1cc(Cl)cc(Cl)c1,-7,-6,19,-1,41*
CC(C)C[C@H]1COc2ccc(Cl)cc2S(=O)(=O)N1C[C@H](NC(=O)OC(C)(C)C)C(C)C,nt,-5,nt,nt,nt
CNCCNC[C@H](Cc1cccc2ccccc12)NCCc1ccccc1,-13,-2,-15,nt,16
Cc1ccc(CN2C(=O)N/C(=C\c3ccc(N4CCOCC4)cc3)C2=O)cc1,-15,-11,-19,0,15
Nc1ccc(C(=O)OCC(=O)N2CCOCC2)cc1[N+](=O)[O-],3,-5,6,7,49*
O=[N+]([O-])c1ccc(C[n+]2cccc3c4ccccc4ccc32)cc1,-2,0,-6,-16,49*
Cc1cc(C)n2nc(SC(C)C(=O)N(C)C3CCCCC3)nc2n1 (stereo not drawn),-3,-5,-33,nt,7
Cc1cc(C)nc(SCCn2c(N3CCOCC3)nc3c2c(=O)[nH]c(=O)n3C)n1,1,-4,-12,3,9
O=C(NCCc1cn2ccccc2n1)c1cc(COc2ccc3ncccc3c2)on1,47*,-2,47*,-8,65*
O=C(N/N=C/c1c(O)ccc2ccccc12)c1ccc[n+](CCO)c1,0,-3,-6,-1,57*
Nc1[nH]c(C(=O)c2ccc(Br)cc2)c(-c2ccc3ccccc3c2)c1C(=O)NCCc1c[nH]c2ccccc12,nt,-2,nt,nt,nt
CCCN1CCC(=NNc2ccc(S(=O)(=O)N3CCOCC3)cc2[N+](=O)[O-])CC1,-19,5,-9,-9,71*
COC(=O)Nc1nc2ccc(SC(C)C)cc2[nH]1,-3,nt,7,nt,24
O=C(O)c1cccc(-n2nnnc2SCc2ccccn2)c1,-7,7,-1,19*,25
Cn1c(=O)c2[nH]c(COc3ccc(C(C)(C)C)cc3)nc2n(C)c1=O,54*,nt,46*,-17,36
Cc1ccc(Cl)cc1N1CCN(C(=O)c2cc3c(=O)[nH]c4ccccc4c3n2C)CC1,45*,3,40,-3,17
O=c1nc(/C=C/c2ccc(-c3ccc(F)cc3)o2)cc(C(F)(F)F)[nH]1,12,nt,53*,-5,13
COc1ccc(NC(=O)c2cc(-c3ccc(OC)c(OC)c3)on2)cc1OC,-11,-2,-17,2,14
Cc1cc(C)c(S(=O)(=O)c2ccc(C(C)(C)C)cc2)c(Cl)n1,43*,-14,2,-7,11
O=C(Nc1cc(Cl)cc(Cl)c1)Nc1cnccn1,36*,-1,30,0,39
Cc1ccc(NS(=O)(=O)c2ccc(C3CCCCC3)cc2)cc1,42*,-1,56*,-11,11
COC(=O)c1ccc(OC(=O)CS(=O)c2ccccc2[N+](=O)[O-])cc1 (stereo not drawn),-11,-7,-15,-2,63*
Cc1cc(NC(=O)c2oc3ccccc3c2C)ccc1-n1cnnn1,-17,-6,-5,-5,39*
CNc1nnc(Sc2ncccc2[N+](=O)[O-])s1,-8,-7,-1,1,48*
CCOC(=O)CCc1c(C)c2ccc(OCC(=O)N3CCOCC3)c(C)c2oc1=O,-7,2,-20,-12,22
CC(=O)C1=C(C)N(Cc2ccc(Br)cc2)C(=S)NC1c1cccc(Cl)c1 (stereo not drawn),nt,-9,nt,nt,nt
